ChEMBL document CHEMBL3865800, “Design, synthesis and biological evaluation of 4-anilinoquinazoline derivatives as new c-myc G-quadruplex ligands” (Eur J Med Chem, 2016)
Activity calls are given as the source filed them. The calls are words filed in the database; no cut-off is given here.

Columns and labels:
[1] = Cytotoxicity against mouse primary mesangial cells assessed as reduction in cell viability after 48 hrs by MTT assay; type: toxicity
[2] = Binding affinity to 5'-Pu22-3' c-myc G-quadruplex DNA (unknown origin) assessed as maintainance of parallel c-myc G-quadruplex conformation at 2 equiv after 6 hrs in presence of KCl by CD-spectroscopic analysis
Outline: (§1)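 Pu22 at 3 μM final in 10 mM Tris-HCl buffer with ligand at 2 equiv, with 100 mM KCl or without KCl; heated 95 °C 5 min, slowly cooled, held ≥6 h; CD spectra 230–330 nm, 1 mm quartz cell, 1 nm bandwidth and step, 0.5 s/point, average of two scans.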

[3] = Binding affinity to 5'-FPu22T-3'-labelled c-myc G-quadruplex DNA (unknown origin) assessed as change in melting temperature at 2 uM in presence ds26 DNA of by FRET assay
Outline: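 FRET melting of 0.4 μM labelled FPu22T with ligand 2.0 μM, alone or with 10-fold (4 μM), 50-fold (20 μM) or 100-fold (40 μM) excess unlabelled duplex ds26 as competitor; Tris-HCl 10 mM pH 7.4 with 10 or 60 mM KCl; ex 470/em 530 nm read every 1 °C from 37–99 °C, 30 s hold; ΔTm = Tm(DNA+ligand) − Tm(DNA).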

[4] = Cytotoxicity against human CA46 cells assessed as reduction in cell viability after 48 hrs by MTT assay; type: functional, cell-based; conditions: CA46, 48 h
[5] = Binding affinity to biotinylated 5'-Pu22-3'-labelled c-myc G-quadruplex DNA (unknown origin) after 240 secs by SPR assay
Outline: (§2)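 SPR: biotinylated Pu22 and biotinylated duplex folded in 50 mM Tris-HCl pH 7.4, 150 mM KCl, 0.005% Tween20, captured (~1000 RU) on separate flow cells with a blank reference; ligand 0.0625–10 μM in running buffer, 240 s association then 240 s dissociation at 25 °C; equilibrium KD derived.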

[6] = Cytotoxicity against human HeLa cells assessed as reduction in cell viability after 48 hrs by MTT assay; type: functional, cell-based
[7] = Cytotoxicity against human Raji cells assessed as reduction in cell viability after 48 hrs by MTT assay; type: functional, cell-based
[8] = Binding affinity to 5'-Pu22-3' c-myc G-quadruplex DNA (unknown origin) assessed as induction of parallel c-myc G-quadruplex conformation at 2 equiv after 6 hrs in absence of KCl by CD-spectroscopic analysis; outline: as §1
[9] = Binding affinity to F10T duplex DNA (unknown origin) assessed as change in melting temperature by FRET assay
Outline: (§3)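 Fluorescence melting on real-time PCR instrument; 0.4 μM labelled oligonucleotide (FPu22T or duplex-forming F10T), ligand 2.0 μM, in 10 mM Tris-HCl pH 7.4 with 10 or 60 mM KCl; ex 470/em 530 nm at 1 °C steps over 37–99 °C, 30 s equilibration each; ΔTm = Tm(DNA+ligand) − Tm(DNA).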

[10] = Binding affinity to 5'-FPu22T-3'-labelled c-myc G-quadruplex DNA (unknown origin) assessed as change in melting temperature by FRET assay; outline: as §3
[11] = Cytotoxicity against human A549 cells assessed as reduction in cell viability after 48 hrs by MTT assay; type: functional, cell-based; conditions: A549, 48 h
[12] = Binding affinity to biotinylated double stranded DNA (unknown origin) after 240 secs by SPR assay; outline: as §2
[13] = Selectivity ratio of Kd for double stranded DNA (unknown origin) to Kd for biotinylated 5'-Pu22-3'-labelled c-myc G-quadruplex DNA
[14] = Drug uptake in human HeLa cells at 10 uM after 48 hrs
[15] = Cell cycle arrest in human HeLa cells assessed as accumulation at G0/G1 phase at 5 uM after 48 hrs by propidium iodide based FACS analysis (reference value: 35.9 %); type: functional
[16] = Cell cycle arrest in human HeLa cells assessed as accumulation at G0/G1 phase at 2.5 uM after 48 hrs by propidium iodide based FACS analysis (reference value: 35.9 %); type: functional
[17] = Cell cycle arrest in human HeLa cells assessed as accumulation at S phase at 5 uM after 48 hrs by propidium iodide based FACS analysis (reference value: 28.6 %); type: functional
[18] = Cell cycle arrest in human HeLa cells assessed as accumulation at S phase at 1.25 uM after 48 hrs by propidium iodide based FACS analysis (reference value: 28.6 %); type: functional
[19] = Cell cycle arrest in human HeLa cells assessed as accumulation at G0/G1 phase at 1.25 uM after 48 hrs by propidium iodide based FACS analysis (reference value: 35.9 %); type: functional
[20] = Cell cycle arrest in human HeLa cells assessed as accumulation at G2/M phase at 5 uM after 48 hrs by propidium iodide based FACS analysis (reference value: 33.7 %); type: functional
[21] = Cell cycle arrest in human HeLa cells assessed as accumulation at G0/G1 phase after 12 hrs by propidium iodide based FACS analysis (reference value: 30.8 %); type: functional
[22] = Cell cycle arrest in human HeLa cells assessed as accumulation at G2/M phase after 12 hrs by propidium iodide based FACS analysis (reference value: 46.1 %); type: functional
[23] = Cell cycle arrest in human HeLa cells assessed as accumulation at S phase at 2.5 uM after 48 hrs by propidium iodide based FACS analysis (reference value: 28.6 %); type: functional
[24] = Cell cycle arrest in human HeLa cells assessed as accumulation at G2/M phase after 48 hrs by propidium iodide based FACS analysis (reference value: 46.1 %); type: functional
[25] = species on record: Mus musculus; assay: Cytotoxicity against mouse primary mesangial cells assessed as cell growth inhibition at 1.25 to 10 uM after 80 hrs by RTCA assay; type: toxicity, cell-based
[26] = Cell cycle arrest in human HeLa cells assessed as accumulation at G2/M phase after 24 hrs by propidium iodide based FACS analysis (reference value: 46.1 %); type: functional
[27] = Cell cycle arrest in human HeLa cells assessed as accumulation at G0/G1 phase after 48 hrs by propidium iodide based FACS analysis (reference value: 30.8 %); type: functional
[28] = Cell cycle arrest in human HeLa cells assessed as accumulation at S phase after 48 hrs by propidium iodide based FACS analysis (reference value: 23.1 %); type: functional
[29] = Cell cycle arrest in human HeLa cells assessed as accumulation at G2/M phase at 2.5 uM after 48 hrs by propidium iodide based FACS analysis (reference value: 33.7 %); type: functional
[30] = Cell cycle arrest in human HeLa cells assessed as accumulation at G2/M phase at 1.25 uM after 48 hrs by propidium iodide based FACS analysis (reference value: 33.7 %); type: functional
[31] = test system: HeLa; assay: Cytotoxicity against human HeLa cells assessed as cell growth inhibition at 1.25 to 10 uM after 80 hrs by RTCA assay; type: functional, cell-based
[32] = test system: HeLa; assay: Binding affinity to c-myc G-quadruplex DNA in human HeLa cells assessed as reduction in c-myc gene expression at 1.25 to 10 uM after 6 hrs by Western blot analysis; type: cell-based
Outline: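 HeLa treated 6 h at 0–10 μM; lysates BCA-quantified, 20 μg protein on 12% SDS–PAGE, transferred to nitrocellulose, blocked in 5% BSA/TBS-Tween; probed with anti-c-myc and anti-GAPDH (loading control), HRP secondary, chemiluminescent detection.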

[33] = Cell cycle arrest in human HeLa cells assessed as accumulation at S phase after 24 hrs by propidium iodide based FACS analysis (reference value: 23.1 %); type: functional
[34] = Cell cycle arrest in human HeLa cells assessed as accumulation at G0/G1 phase after 24 hrs by propidium iodide based FACS analysis (reference value: 30.8 %); type: functional
[35] = test system: HeLa; assay: Binding affinity to c-myc G-quadruplex DNA in human HeLa cells assessed as inhibition of c-myc transcription after 3 hrs by RT-PCR analysis; type: cell-based
Outline: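 HeLa (2×10^5/well) treated 3 h with 1.25–10 μM or DMSO; total RNA oligo-dT primed, M-MLV reverse transcribed (70 °C 10 min; 42 °C 1 h; 70 °C 15 min); c-myc and β-actin (internal control) amplified by real-time PCR, products run on 1.5% agarose.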

[36] = Cell cycle arrest in human HeLa cells assessed as accumulation at S phase after 12 hrs by propidium iodide based FACS analysis (reference value: 23.1 %); type: functional

CCN(CC)CCNCCC(=O)Nc1ccc(Nc2nc(-c3ccccc3NC(=O)CCNCCN(CC)CC)nc3ccccc23)cc1
IC50 at 48 h [1]: > 50 µM | Activity [2]: Active | Activity [3]: Active | IC50 [4]: > 50 µM | Kd [5]: 0.21 µM | IC50 [6]: > 50 µM | IC50 [7]: > 50 µM | Activity [8]: Active | ΔTm [9]: 0.6 °C | ΔTm [10]: 18 °C | IC50 [11]: > 50 µM

O=C(CCN1CCCCC1)Nc1ccc(Nc2nc(-c3ccccc3NC(=O)CCN3CCCCC3)nc3ccccc23)cc1
IC50 at 48 h [1]: 6.3 µM | Activity [2]: Active | Activity [3]: Active | IC50 [4]: 4.5 µM | Kd [5]: 0.22 µM | IC50 [6]: 7.4 µM | IC50 [7]: 1.3 µM | Kd [12]: > 10 µM | Selectivity ratio [13]: > 45.4 | Activity [8]: Active | ΔTm [9]: 1.4 °C | ΔTm [10]: 17.9 °C | IC50 [11]: 7.5 µM

CN1CCN(CCC(=O)Nc2ccc(Nc3nc(-c4ccccc4NC(=O)CCN4CCN(C)CC4)nc4ccccc34)cc2)CC1
IC50 at 48 h [1]: > 50 µM | Activity [2]: Active | Activity [3]: Active | IC50 [4]: 19.5 µM | Kd [5]: 0.4 µM | IC50 [6]: 20.1 µM | IC50 [7]: 27.8 µM | Activity [8]: Active | ΔTm [9]: 0.3 °C | ΔTm [10]: 13.2 °C | IC50 [11]: > 50 µM

CCN(CC)CCC(=O)Nc1ccc(Nc2nc(-c3ccccc3NC(=O)CCN(CC)CC)nc3ccccc23)cc1
IC50 at 48 h [1]: 13.1 µM | Drug uptake [14]: Active | Activity [2]: Active | Activity [15]: 54.8% | Activity [16]: 48.9% | Activity [3]: Active | Activity [17]: 29% | IC50 [4]: 6.5 µM | Kd [5]: 0.21 µM | Activity [18]: 26.4% | Activity [19]: 48.4% | IC50 [6]: 4.4 µM | Activity [20]: 12.7% | Activity [21]: 41.8% | Activity [22]: 38.8% | IC50 [7]: 3.1 µM | Activity [23]: 30.2% | Kd [12]: > 10 µM | Activity [24]: 22.1% | Selectivity ratio [13]: > 47.6 | Activity [25]: Non-Toxic | Activity [8]: Active | ΔTm [9]: 0.8 °C | Activity [26]: 38.1% | Activity [27]: 61.1% | Activity [28]: 16.8% | Activity [29]: 18.4% | Activity [30]: 22.2% | growth inhibition (GI) [31]: Active | ΔTm [10]: 19.6 °C | IC50 [11]: 5.9 µM | inhibition [32]: Active | Activity [33]: 18.4% | Activity [34]: 43.5% | inhibition [35]: Dose-dependent effect | Activity [36]: 19.4%

O=C(CN1CCCC1)Nc1ccc(Nc2nc(-c3ccccc3NC(=O)CN3CCCC3)nc3ccccc23)cc1
IC50 at 48 h [1]: 16.5 µM | Drug uptake [14]: Active | Activity [2]: Active | Activity [3]: Active | IC50 [4]: 1.8 µM | Kd [5]: 0.16 µM | IC50 [6]: 2.9 µM | IC50 [7]: 1.9 µM | Kd [12]: > 10 µM | Selectivity ratio [13]: > 62.5 | Activity [8]: Active | ΔTm [9]: 0.6 °C | ΔTm [10]: 13.3 °C | IC50 [11]: 18.7 µM

O=C(CCN1CCCC1)Nc1ccc(Nc2nc(-c3ccccc3NC(=O)CCN3CCCC3)nc3ccccc23)cc1
IC50 at 48 h [1]: 23.3 µM | Drug uptake [14]: Active | Activity [2]: Active | Activity [3]: Active | IC50 [4]: 7.2 µM | Kd [5]: 0.2 µM | IC50 [6]: 7 µM | IC50 [7]: 4 µM | Kd [12]: > 10 µM | Selectivity ratio [13]: > 50 | Activity [8]: Active | ΔTm [9]: 0.9 °C | ΔTm [10]: 14.2 °C | IC50 [11]: 26.6 µM

CN(C)CCNCCC(=O)Nc1ccc(Nc2nc(-c3ccccc3NC(=O)CCNCCN(C)C)nc3ccccc23)cc1
IC50 at 48 h [1]: > 50 µM | Activity [2]: Active | Activity [3]: Active | IC50 [4]: 28.2 µM | Kd [5]: 0.14 µM | IC50 [6]: > 50 µM | IC50 [7]: > 50 µM | Activity [8]: Active | ΔTm [9]: 0.8 °C | ΔTm [10]: 19.4 °C | IC50 [11]: > 50 µM
